TDP2 absorb = TDP2 (human) inhibition, absorbance primary screen. O95551. recombinant TDP2, T5PNP hydrolysis, p-nitrophenol absorbance 415 nm. inhibition, % at 12.8 µM. 370,000 tested, 0.34% active. AID 720702;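 active means inhibition above the mean of all tested compounds plus 3 SD, set per campaign, cut at about 25% in these data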;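 further: 0% = DMSO with enzyme and 100% = buffer with substrate but no TDP2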
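Evaluation: % inhibition relative to enzyme-containing and enzyme-free wells. Material: recombinant human TDP2. Benchmarks: enzyme-free and DMSO wells. Timing: enzyme reaction with compound for 2 h at 37 °C. Compound dosing: 12.8 µM only. Measured by: p-Nitrophenol epi absorbance. Reagent: T5PNP substrate at 5 mM, a TopII-DNA adduct mimic. Replication: single well per compound.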
NSD2 inh = inhibitors of human histone methyltransferase NSD2 | O96028 | NSD2 peptide methylation, AlphaScreen, 120 min | inhibition, % at 12.5 µM | 310,000 tested, 0.54% active | AID 743445; in the data active means inhibition above about 50%
MBD2 inh = MBD2-methylated oligo binding inhibition; 370,000 tested, 0.31% active; TR-FRET, MBD2 binding to methylated oligonucleotide; inhibition, % at 4.4 µM; Q9UBB5; AID 686964; in the data active means inhibition above about 13%
LEDGF integ inh = blocks HIV-1 LEDGF/p75-dependent DNA integration. TR-FRET IN-LEDGF/p75 DNA integration, Eu/Cy5. inhibition, % at 3.7 µM. 370,000 tested, 0.64% active;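 active means inhibition above the screen-wide mean plus 3 SD, cut at about 13% in these data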;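 further: signal is the Cy5 over europium emission ratio at 671 and 618 nm; 0% = plate median of compound wells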
UHRF1 binding = blocks human UHRF1 binding to methylated DNA; Q96T88; UHRF1 binding to methylated oligo, TR-FRET; inhibition, % at 4.4 µM; 370,000 tested, 0.75% active; in the data active means inhibition above about 21%;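 further: UHRF1 SRA domain binding a hemimethylated CpG hairpin DNA probe; 0% = median of test compound wells and 100% = reference inhibitor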
Target sequence (Q96T88 whole entry, looked up, the tested form may be a part): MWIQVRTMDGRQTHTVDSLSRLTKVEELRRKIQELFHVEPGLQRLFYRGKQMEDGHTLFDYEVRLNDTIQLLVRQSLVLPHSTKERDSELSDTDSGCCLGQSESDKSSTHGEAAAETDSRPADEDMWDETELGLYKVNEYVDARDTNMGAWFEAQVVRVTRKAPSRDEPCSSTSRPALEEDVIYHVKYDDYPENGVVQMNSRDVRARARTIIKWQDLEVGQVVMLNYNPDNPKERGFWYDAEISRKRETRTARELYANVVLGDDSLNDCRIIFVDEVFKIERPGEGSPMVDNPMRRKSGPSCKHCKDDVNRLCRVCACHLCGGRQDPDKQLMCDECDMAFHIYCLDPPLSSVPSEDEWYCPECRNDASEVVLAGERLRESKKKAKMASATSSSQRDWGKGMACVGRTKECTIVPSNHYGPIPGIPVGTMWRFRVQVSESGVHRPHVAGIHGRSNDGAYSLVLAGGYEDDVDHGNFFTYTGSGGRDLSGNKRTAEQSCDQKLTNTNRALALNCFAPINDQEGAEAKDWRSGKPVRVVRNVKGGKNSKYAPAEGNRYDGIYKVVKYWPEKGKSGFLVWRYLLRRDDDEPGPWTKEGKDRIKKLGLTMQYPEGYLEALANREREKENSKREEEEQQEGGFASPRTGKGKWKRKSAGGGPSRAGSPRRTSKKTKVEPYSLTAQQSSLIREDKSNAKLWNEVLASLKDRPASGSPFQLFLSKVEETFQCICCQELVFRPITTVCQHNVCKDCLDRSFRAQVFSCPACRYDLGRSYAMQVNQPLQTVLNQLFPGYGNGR
Casp6 inh = blocks human caspase-6 cleavage activity. P55212. purified caspase-6, Z-VEID-R110 cleavage fluorescence. inhibition, % at 12.5 µM. 350,000 tested, 0.53% active;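 active means mean inhibition across replicates at least about 35%, with every replicate also reaching that limit, limit read from the data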;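 further: 0% = median of neutral control wells and 100% = no fluorescence left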
Starred values were filed as active, the others as inactive; x = no result given. Sampled rows, rich in hits. Any-hit rate of the full collection: about 1.8%.

SMILES | TDP2 absorb | NSD2 inh | MBD2 inh | LEDGF integ inh | UHRF1 binding | Casp6 inh
COc1ccccc1NC(=O)COC(=O)c1cc([N+](=O)[O-])ccc1N1CCCC1 | 4 | 25 | -2 | 0 | 35* | 5
O=C(N/N=C/c1oc(O)c2ccccc12)c1ccccc1O | 7 | 1 | 3 | 0 | -2 | 37*
COc1cc(N)c(Cl)cc1C(=O)NC1CCN(Cc2ccccc2)CC1 | 8 | x | 4 | -1 | 1 | 49*
Cc1ccc(Cl)c(OCCCCN2CCC(C)CC2)c1 | 3 | -3 | 1 | -2 | -1 | -4
CCOc1cccc(=O)c2c(C)n(Cc3ccccc3)c(C)c12 | 8 | 2 | 0 | -1 | -3 | 2
Cc1ccc(C(C(=O)NCc2ccc(F)cc2)N(CCCO)C(=O)C2COc3ccccc3O2)o1 (stereo not drawn) | -2 | 1 | 5 | 1 | 23* | 2
C[C@H]1CN([C@@H](C)CO)C(=O)c2cc(NC(=O)NC3CCCCC3)ccc2O[C@H]1CN(C)Cc1ccccc1 | x | x | x | x | x | 1
CC(C)Cn1c(N)c(C(=O)COC(=O)c2ccc(O)cc2)c(=O)n(C)c1=O | -2 | 0 | 4 | 3 | 1 | 1
CCN1C(=O)N/C(=C/c2ccc(C)o2)C1=O | 11 | 7 | -8 | -1 | -2 | 42*
O=C(NC12CC3CC(CC(C3)C1)C2)c1ccc(-c2cccc(Cl)c2)o1 | -2 | 3 | 8 | 2 | 21* | x
CN(C)c1ccc(-c2[nH][nH]c(=O)c2NC(=O)c2ccccn2)cc1 | 87* | x | 15* | 11 | 16 | 99*
CC(OC(=O)c1nn(C)c(=O)c2ccccc12)C(=O)NC1CCCCC1C (stereo not drawn) | -5 | 1 | -1 | -4 | 26* | -4
Cc1cc(C)nc(N2CCN(S(=O)(=O)c3ccc(F)cc3)CC2)n1 | 12 | -7 | -3 | 0 | -1 | 38*
CC(C)c1cn([C@H]2C[C@@H]3O[C@H](CO)CC[C@@H]3O[C@@H]2CCc2ccc(-c3ccccc3)cc2)nn1 | x | x | x | x | x | 2
O=C(Nc1cccc(O)c1)C(=O)Nc1ccccn1 | -1 | -1 | 0 | 0 | 68* | 1
NC(=O)/C(=C/c1ccco1)C(N)=S | 5 | 1 | 1 | 12 | 5 | 35*
CCCc1c2c(cc3c(=O)cc(C(=O)OCC)oc13)CCCC2 | 0 | 0 | 4 | 0 | 74* | 0
O=[N+]([O-])c1ccc(O)c2ncccc12 | -6 | x | -9 | 2 | -9 | 63*
CCC(=O)Nc1ccc2c(c1)OC[C@@H](C)N(C(C)=O)C[C@@H](C)[C@@H](OC)CN(C)C2=O | x | x | x | x | x | 4
C[C@H]1CN([C@@H](C)CO)C(=O)c2cccc(NC(=O)C3CC3)c2O[C@@H]1CN(C)Cc1ccc(Oc2ccccc2)cc1 | x | x | x | x | x | 2
Cc1cc(NCc2ccccc2)cc(=O)n1Cc1ccccc1 | x | -11 | x | x | x | x
C[C@H]1C=C(C(=O)Nc2ccccc2)O[C@@H](OCCCCO)C1 | x | x | x | x | x | 0
O=C(C[C@H]1C[C@H]2c3cc(NC(=O)c4ccc5c(c4)OCO5)ccc3O[C@H]2[C@H](CO)O1)NCc1ccc(Cl)cc1 | x | x | x | x | x | -3
COc1ccc2c(c1)c(=O)oc1cc(OCC(=O)NC3CC3)ccc12 | 10 | -1 | -4 | -2 | 2 | x
CO[C@H]1CN(C)C(=O)c2ccc(NC(=O)C3CC3)cc2OC[C@H](C)N(CC2CCCC2)C[C@@H]1C | x | x | x | x | x | -1
SMILES | TDP2 absorb | NSD2 inh | MBD2 inh | LEDGF integ inh | UHRF1 binding | Casp6 inh
Cc1cnc(C(=O)Nc2c(-c3ccccc3)[nH][nH]c2=O)cn1 | -4 | x | -1 | -1 | -4 | 2
Cc1ccc(-c2nnc3ccc(SCC(=O)NCc4ccco4)nn23)cc1 | 0 | x | 13 | -3 | 22* | x
C=CCNCCCCOc1ccc(Br)cc1C | 3 | 66* | 2 | 1 | -2 | x
COc1ccc(S(=O)(=O)Nc2ccc3c(c2)C(=O)N([C@H](C)CO)C[C@H](C)[C@@H](CN(C)C(=O)NC(C)C)OCCCC[C@H](C)O3)cc1 | x | x | x | x | x | 1
C[C@H]1CN([C@@H](C)CO)S(=O)(=O)c2ccc(-c3cccc(C(=O)N(C)C)c3)cc2O[C@H]1CN(C)C(=O)Cc1ccccn1 | x | x | x | x | x | 1
O=c1[nH]c(C2CCN(S(=O)(=O)c3ccc4c(c3)OCCO4)CC2)nc2c1nnn2Cc1ccc(F)cc1 | 5 | -4 | 5 | -2 | 27* | 0
CC(C)CNC(=S)N1CCC(NC(=O)c2ccco2)CC1 | -3 | -1 | 2 | -4 | 23* | -6
C[C@@H]1CN([C@@H](C)CO)C(=O)c2cccc(NC(=O)C3CCCCC3)c2O[C@H]1CN(C)Cc1ccccc1 | x | x | x | x | x | 2
O=C(NC1CCCC1)N1CC2(C1)[C@H](c1ccccc1)[C@@H](CO)N2CC1CCOCC1 | x | x | x | x | x | 1
O=C(NC(Cc1ccccc1)C(=O)O)/C(=C\c1ccccc1F)NC(=O)c1ccccc1 (stereo not drawn) | 8 | -2 | -2 | 2 | -2 | -1
CC1CC(C)CN(C(=O)c2cc3cc(Br)cc(Br)c3o2)C1 (stereo not drawn) | -17 | -1 | 3 | -6 | 47* | -1
CC(=O)N1[C@@H]2c3ccc(C4=CCCCC4)c(=O)n3C[C@@H]2[C@@H](CO)[C@@H]1C(=O)N1CCCCC1 | x | x | x | x | x | -2
COc1ccc(C(=O)C2CCCN(C(=O)c3c4c(nn3C)CCCC4)C2)cc1F (stereo not drawn) | 2 | -2 | 2 | -4 | 39* | -2
CC(=O)NC1C(=O)N(CCN2CCOCC2)c2ccc(Cl)cc21 (stereo not drawn) | 6 | -3 | 2 | 16* | -2 | 40*
CCOC(=O)C1CCN(S(=O)(=O)c2ccc3c(c2)CC(=O)N3C)CC1 | 25* | -6 | -6 | -2 | -6 | 3
CC1=C(C#N)C(c2ccc3ncccc3c2)C(C#N)=C(C)N1 | -5 | 4 | 8 | 0 | 28* | 3
O=C1c2ccccc2C(=O)c2[nH]cnc21 | 1 | 0 | -19 | 1 | -7 | 12
Cc1nnc(-n2cnc3ccccc32)c2ccccc12 | -2 | -1 | 11 | 3 | 21* | x
O=C(Nc1cc2c(oc1=O)CCCC2=O)c1cccc(Cl)c1 | 2 | x | 1 | 1 | -4 | x
O=S(=O)(NCC(c1cccnc1)N1CCOCC1)c1ccc(Cl)cc1 (stereo not drawn) | 9 | -2 | -6 | 1 | 25* | -1
COc1ccc(-n2cc(CNCCN3CCOC3=O)c(-c3ccccc3Cl)n2)cc1 | -19 | -2 | -2 | 1 | 0 | -1
CC(C)C#Cc1ccc2c(c1)O[C@H](CN(C)S(C)(=O)=O)[C@H](C)CN([C@H](C)CO)S2(=O)=O | x | x | x | x | x | -1
COc1ccc2[nH]c3c(c2c1)CCN1C(=O)C(CC(=O)NCc2ccc(OC)c(OC)c2)C[C@H](C(=O)N2CCOCC2)[C@@]31C (stereo partly drawn) | -6 | x | -2 | 6 | 0 | 0
